Assay [1] in a line: hit retest on RPL19A-GFP reporter strain – cell-based, S. cerevisiae, flow cytometry, cherry picks, mother/daughter gates, confirmation (AID 2270;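 active = GFP response below 50% of the DMSO control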). Conditions: 3 h, at 10 µM, stronger effect = lower value, 100 = same GFP as DMSO wells.
The nature of assay [2]: yeast TOR pathway reporter LAP4-GFP change – cell-based, cherry picks, flow cytometry, mother/daughter gates, confirmation (AID 2271;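 active = GFP response above 150% of the DMSO control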;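 note: ratio of sample to DMSO plate mean so 100% equals DMSO level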). Conditions: S. cerevisiae LAP4-GFP strain, 3 h, at 10 µM, stronger effect = higher value, 100 means same as DMSO control. The procedure, abridged: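 Test system: GFP-fusion yeast strain. Medium: synthetic complete (SC) yeast growth medium. Timing: 3 h treatment at 30 °C with rotation. Measured by: GFP by flow cytometry. Control set: positive rapamycin (400 ng/mL), negative DMSO.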

Assay [3] in a line: TOR pathway reporter MEP2-GFP, retest of hits – S. cerevisiae, flow cytometry GFP, cherry picks, confirmation (AID 2272;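 active = GFP response above 150% of the DMSO control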;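 note: ratio of well signal to plate DMSO mean so 100% equals DMSO level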). Conditions: S. cerevisiae MEP2-GFP strain, 3 h, at 10 µM, stronger effect = higher value. In general terms: A flow cytometer gives signals particle by particle.
Assay [4] can be described thus: yeast AGP1-GFP fluorescence change, single-dose – cell-based, flow cytometry, S. cerevisiae, cherry picks, confirmation (AID 2273).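 Note: median GFP channel fluorescence over the whole cell population gate.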 As to conditions: S. cerevisiae AGP1-GFP strain, 3 h, at 10 µM.
Assay [5] in a line: TOR pathway CIT2 reporter hit retest – S. cerevisiae, GFP fusion, cherry picks, mother/daughter gates, confirmation (AID 2274). Conditions: S. cerevisiae CIT2-GFP strain, flow cytometry, 3 h, at 10 µM, stronger effect = higher value.
The mark [6] stands for this setting: measured here: daughter cell gate.
Where [7] appears, read: measured here: mother cell gate.
[8] abbreviates: measured here: daughter cell gate response.
The mark [9] stands for this setting: measured here: mother cell gate response.

Activity calls are given as the source filed them.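 Rule for the calls, unless noted: active = GFP response above 150% of the DMSO level; inconclusive = fewer than 70 events counted for a yeast strain; inactive = the rest.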

Take `Cc1nnc(NC(=O)c2ccc(S(=O)(=O)N(C)Cc3ccccc3)cc2)o1`: the GFP response vs DMSO is 98.4% (inactive) in assay [1], 98.1% in assay [1] (setting [6]), 98.2% in assay [1] (setting [7]) and 102% (inactive) in assay [3]. Besides, the GFP response relative to DMSO is 101% (inactive) in assay [2], 99.2% in assay [2] (setting [8]) and 101% in assay [2] (setting [9]). In addition, the GFP response, % of DMSO in assay [4] is 91.2% (inactive); in assay [5] it was 103% (inactive); in assay [5] (setting [6]), 101%; in assay [5] (setting [7]), 102%.
For `COc1ccc(C(=O)/C=C2/C(=O)Nc3ccccc32)c(OC)c1`, the GFP response vs DMSO is 99.5% (inactive) in assay [1], 96.7% in assay [1] (setting [6]), 95.2% in assay [1] (setting [7]) and 97.8% (inactive) in assay [3]. Further, the GFP response relative to DMSO in assay [2] is 136% (inactive); in assay [2] (setting [8]), 123%; in assay [2] (setting [9]) it was 139%. In addition, the GFP response, % of DMSO is 99.2% (inactive) in assay [4], 82.2% (inactive) in assay [5], 83.4% in assay [5] (setting [6]) and 77.3% in assay [5] (setting [7]).
In the case of `CCc1noc(C)c1C(=O)Nc1nc(-c2ccc(Cl)cc2Cl)cs1`, the GFP response vs DMSO in assay [1] is 95.6% (inactive); in assay [1] (setting [6]), 95.6%; in assay [1] (setting [7]) it was 94%; in assay [3], 103% (inactive). In addition, the results for the GFP response relative to DMSO in assay [2], in assay [2] (setting [8]) and in assay [2] (setting [9]) were 97.7% (inactive), 96% and 97.4%, respectively. In addition, the GFP response, % of DMSO is 96.1% (inactive) in assay [4], 94.4% (inactive) in assay [5], 97.6% in assay [5] (setting [6]) and 93.8% in assay [5] (setting [7]).
On to `CC(C)(C)NC(=O)c1ccccc1-c1nc(-c2ccccc2Cl)no1`, for which the GFP response vs DMSO is 94.8% (inactive) in assay [1], 95.9% in assay [1] (setting [6]), 93.2% in assay [1] (setting [7]) and 107% (inactive) in assay [3]. For the same compound, the GFP response relative to DMSO in assay [2] was 99.5% (inactive); in assay [2] (setting [8]) it was 99.1%; in assay [2] (setting [9]), 99.4%. Moreover, the GFP response, % of DMSO in assay [4] was 97.3% (inactive); in assay [5], 93% (inactive); in assay [5] (setting [6]) it was 92%; in assay [5] (setting [7]) it was 93.2%.
As for `Cc1ccnc(N2C(=O)c3cccc4c([N+](=O)[O-])ccc(c34)C2=O)c1`, the GFP response vs DMSO is 102% (inactive) in assay [1], 101% in assay [1] (setting [6]), 95% in assay [1] (setting [7]) and 318% (active) in assay [3]. Besides, the GFP response relative to DMSO in assay [2] was 182% (active); in assay [2] (setting [8]) it was 177%; in assay [2] (setting [9]) it was 178%. Moreover, the GFP response, % of DMSO in assay [4] was 123% (inactive); in assay [5], 177% (active); in assay [5] (setting [6]) it was 159%; in assay [5] (setting [7]), 164%.
On to `C=CCn1cc(/C=C/c2cc[n+](C)cc2)c2ccccc21`, for which the GFP response vs DMSO in assay [1] is 102% (inactive); in assay [1] (setting [6]) it was 99.6%; in assay [1] (setting [7]), 103%; in assay [3] it was 120% (inactive). For the same compound, the GFP response relative to DMSO is 108% (inactive) in assay [2], 107% in assay [2] (setting [8]) and 108% in assay [2] (setting [9]). The GFP response, % of DMSO is 97.8% (inactive) in assay [4], 125% (inactive) in assay [5], 119% in assay [5] (setting [6]) and 127% in assay [5] (setting [7]).
As to `COc1ccc(NC(=O)C2CCN(S(=O)(=O)c3ccc(OC)c(OC)c3)CC2)c(OC)c1`, the GFP response vs DMSO in assay [1] was 90.6% (inactive); in assay [1] (setting [6]), 92%; in assay [1] (setting [7]), 89%; in assay [3], 107% (inactive). Further, the GFP response relative to DMSO in assay [2] is 99.5% (inactive); in assay [2] (setting [8]) it was 99.1%; in assay [2] (setting [9]), 102%. Also, the GFP response, % of DMSO in assay [4] is 100% (inactive); in assay [5], 103% (inactive); in assay [5] (setting [6]) it was 97.4%; in assay [5] (setting [7]) it was 105%.
On to `O=C1c2cccc3cccc(c23)C(=O)N1c1ccncc1`, for which the GFP response vs DMSO in assay [1] is 96.4% (inactive); in assay [1] (setting [6]) it was 97%; in assay [1] (setting [7]) it was 98.8%; in assay [3], 97.5% (inactive). Also, the GFP response relative to DMSO was 84.9% (inactive) in assay [2], 85% in assay [2] (setting [8]) and 84.7% in assay [2] (setting [9]). Moreover, the GFP response, % of DMSO is 103% (inactive) in assay [4], 105% (inactive) in assay [5], 106% in assay [5] (setting [6]) and 106% in assay [5] (setting [7]).
Regarding `CC(C)COC(=O)NCC12C=CC(O1)C1C(=O)N(c3ccc(Cl)cc3)C(=O)C12` (configuration not stated), the GFP response vs DMSO is 99.6% (inactive) in assay [1], 99.5% in assay [1] (setting [6]), 98.4% in assay [1] (setting [7]) and 106% (inactive) in assay [3]. In addition, the GFP response relative to DMSO was 98.9% (inactive) in assay [2], 101% in assay [2] (setting [8]) and 99.5% in assay [2] (setting [9]). Also, the GFP response, % of DMSO in assay [4] is 107% (inactive); in assay [5] it was 101% (inactive); in assay [5] (setting [6]), 101%; in assay [5] (setting [7]), 102%.
Take `O=C(/C=C/c1ccccn1)c1cc(Br)ccc1O`: the GFP response vs DMSO in assay [1] was 81.7% (inactive); in assay [1] (setting [6]) it was 93.3%; in assay [1] (setting [7]), 72.8%; in assay [3], 109% (inactive). Further, the results for the GFP response relative to DMSO in assay [2], in assay [2] (setting [8]) and in assay [2] (setting [9]) were 218% (active), 177% and 210%, respectively. In addition, the GFP response, % of DMSO in assay [4] was 102% (inactive); in assay [5], 86.1% (inactive); in assay [5] (setting [6]), 94.8%; in assay [5] (setting [7]), 77.3%.
Take `Cc1ccc(/C=C/C(=O)c2ccccc2)cc1`: the GFP response vs DMSO is 97.4% (inactive) in assay [1], 96.7% in assay [1] (setting [6]), 98.3% in assay [1] (setting [7]) and 99.5% (inactive) in assay [3]. Also, the GFP response relative to DMSO in assay [2] was 100% (inactive); in assay [2] (setting [8]), 102%; in assay [2] (setting [9]), 99.5%. Further, the GFP response, % of DMSO was 102% (inactive) in assay [4], 102% (inactive) in assay [5], 100% in assay [5] (setting [6]) and 99.1% in assay [5] (setting [7]).
Consider `CC(=O)NN1C(=O)/C(=C/c2ccc(Br)o2)SC1=S`, for which the GFP response vs DMSO was 103% (inactive) in assay [1], 101% in assay [1] (setting [6]), 102% in assay [1] (setting [7]) and 139% (inactive) in assay [3]. Besides, the values for the GFP response relative to DMSO in assay [2], in assay [2] (setting [8]) and in assay [2] (setting [9]) were 128% (inactive), 122% and 126%, respectively. In addition, the GFP response, % of DMSO in assay [4] is 111% (inactive); in assay [5], 153% (active); in assay [5] (setting [6]) it was 150%; in assay [5] (setting [7]), 150%.
Take `Cc1[nH]c2ccccc2c1C(c1ccccn1)N1CCC(C(N)=O)CC1` (configuration not stated): the GFP response vs DMSO in assay [1] was 97.4% (inactive); in assay [1] (setting [6]), 99.1%; in assay [1] (setting [7]), 96.6%; in assay [3], 98.3% (inactive). Moreover, the GFP response relative to DMSO in assay [2] is 96.7% (inactive); in assay [2] (setting [8]) it was 99.2%; in assay [2] (setting [9]), 97.2%. In addition, the GFP response, % of DMSO in assay [4] was 94.7% (inactive); in assay [5], 101% (inactive); in assay [5] (setting [6]) it was 103%; in assay [5] (setting [7]) it was 101%.
As for `O=[N+]([O-])c1ccccc1OCCOc1ccccc1[N+](=O)[O-]`, the GFP response vs DMSO in assay [1] is 103% (inactive); in assay [1] (setting [6]), 101%; in assay [1] (setting [7]), 100%; in assay [3], 102% (inactive). For the same compound, the figures for the GFP response relative to DMSO in assay [2], in assay [2] (setting [8]) and in assay [2] (setting [9]) were 106% (inactive), 101% and 101%, respectively. In addition, the GFP response, % of DMSO was 106% (inactive) in assay [4], 105% (inactive) in assay [5], 103% in assay [5] (setting [6]) and 98.5% in assay [5] (setting [7]).
For the compound `Cc1ccc(/C=C/C(=O)c2ccccc(=O)c2O)c(C)c1`, the GFP response vs DMSO is 90.2% (inactive) in assay [1], 112% in assay [1] (setting [6]), 93.5% in assay [1] (setting [7]) and 137% (inactive) in assay [3]. The GFP response relative to DMSO was 152% (active) in assay [2], 146% in assay [2] (setting [8]) and 158% in assay [2] (setting [9]). Besides, the GFP response, % of DMSO in assay [4] is 84.3% (inactive); in assay [5] it was 103% (inactive); in assay [5] (setting [6]) it was 99.2%; in assay [5] (setting [7]), 96.8%.
Consider `Cc1ccc(CN2CCSc3sccc3C2=O)cc1`, for which the GFP response vs DMSO in assay [1] is 84.4% (inactive); in assay [1] (setting [6]), 83.1%; in assay [1] (setting [7]) it was 85.5%; in assay [3], 96.8% (inactive). Besides, the GFP response relative to DMSO in assay [2] is 142% (inactive); in assay [2] (setting [8]) it was 130%; in assay [2] (setting [9]), 145%. Moreover, the GFP response, % of DMSO in assay [4] was 97.1% (inactive); in assay [5] it was 75.5% (inactive); in assay [5] (setting [6]) it was 72.1%; in assay [5] (setting [7]) it was 76%.
As for `CCC(=O)Nc1cccc(C(=O)/C=C/c2ccccc2)c1`, the GFP response vs DMSO in assay [1] is 102% (inactive); in assay [1] (setting [6]) it was 102%; in assay [1] (setting [7]), 101%; in assay [3], 109% (inactive). The GFP response relative to DMSO was 105% (inactive) in assay [2], 102% in assay [2] (setting [8]) and 106% in assay [2] (setting [9]). The GFP response, % of DMSO is 97.3% (inactive) in assay [4], 97.3% (inactive) in assay [5], 95.6% in assay [5] (setting [6]) and 95.6% in assay [5] (setting [7]).
